Compounds with a hit are over-represented: about 2.9% of the library has one in this group of screens.
KLK7 zymogen act = proKLK7 zymogen activators, primary screen, biochemical, fluorescence intensity. Kallikrein-7 (Homo sapiens), P49862. purified proKLK7, EDANS-DABCYL substrate fluorescence; 100% is mature enzyme control, 0% vehicle. activation, % at 7 µM. actives 0.9% (n = 370,000);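 active = activation above the mean of all tested compounds plus 3 SD, computed per campaign excluding outliers beyond control limits, cut at about 13% in these data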
RanGTP-Impb inh = inhibitors of RanGTP-importin-beta interaction, primary screen, biochemical, FRET, CFP-Ran, YFP-importin-beta, homogeneous; inhibition, % (test concentration not listed); cell-free CFP-Ran/YFP-importin-beta FRET ratio; actives 1.1% (n = 300,000); AID 2216, 2009; Ran GTPase (GTP-bound) - importin-beta complex;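 active = more than half of the replicate wells show a fall in the fluorescence ratio signal beyond about 16%, limit read from the data, passing the limit was not always enough; inconclusive = exactly half of the replicate wells pass the set limit; inactive = fewer than half of replicates pass the limit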;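 note: 0% = DMSO wells and 100% = Ran loaded with GDP instead of GTP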
Wee1 stabilizer = Wee1 degradation inhibitors, primary screen, cell-based, HeLa, Wee1K328M-luciferase, luminescence; Wee1-like protein kinase (Homo sapiens), P30291; HeLa Luc-Wee1K328M stability; 100% = proteasome inhibitor MG132 effect; reporter increase, % at 5 µM; actives 1.2% (n = 220,000); AID 1321, 2008;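 active = activation above the mean of all tested compounds plus 3 SD, set per screening run, cut at about 8.8% in these data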;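 note: cells exposed to compound for 20 h before luminescence read; 0% = DMSO alone and 100% = MG132 at 30 µM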
AI-2 QS mod = Vibrio harveyi AI-2 quorum sensing modulators, primary screen, JMH597 strain, luminescence/OD600 ratio. Vibrio harveyi JMH597 AI-2 luminescence/OD600 ratio, 9 h; active compounds read low; strain lacks LuxN and CqsS sensors; 0 = neutral-control median. activity change, % at 7.5 µM. actives 0.4% (n = 300,000); in the data active = activity change below about -75%, passing the limit was not always enough; inconclusive = no clear call, values can overlap the other calls;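 note: luminescence divided by OD600 gain over 9 h not by final OD600 alone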
Runt-CBFb FRET = inhibitors of RUNX1 Runt–CBFb binding, primary screen, biochemical, FRET, Cerulean-Runt, Venus-CBFb, uHTS; Cerulean-Runt/Venus-CBFb FRET ratio 530/480, 1 h; AID 1496, 2009; Runt-related transcription factor 1 (Homo sapiens) + Core-binding factor subunit beta …; inhibition, % at 20 µM; actives 0.46% (n = 220,000);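 active = inhibition over about 50% at 20 µM in the single-dose screen, limit read from the data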;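 note: 0% = DMSO wells and 100% = excess unlabeled CBFb competitor control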
Target sequence (Q01196 whole entry, looked up): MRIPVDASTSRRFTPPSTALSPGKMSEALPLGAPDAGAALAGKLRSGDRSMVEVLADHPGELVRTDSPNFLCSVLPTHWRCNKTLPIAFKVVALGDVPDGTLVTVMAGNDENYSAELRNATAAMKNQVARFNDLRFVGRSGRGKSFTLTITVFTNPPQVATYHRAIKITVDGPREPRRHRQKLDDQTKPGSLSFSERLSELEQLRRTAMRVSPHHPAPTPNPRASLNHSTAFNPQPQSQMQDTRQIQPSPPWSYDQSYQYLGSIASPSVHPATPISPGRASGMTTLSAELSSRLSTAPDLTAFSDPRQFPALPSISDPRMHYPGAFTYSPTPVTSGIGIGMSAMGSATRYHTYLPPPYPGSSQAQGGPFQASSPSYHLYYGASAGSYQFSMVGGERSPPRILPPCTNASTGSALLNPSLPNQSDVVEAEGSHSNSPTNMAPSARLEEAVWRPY
Target sequence (Q13951 whole entry, looked up): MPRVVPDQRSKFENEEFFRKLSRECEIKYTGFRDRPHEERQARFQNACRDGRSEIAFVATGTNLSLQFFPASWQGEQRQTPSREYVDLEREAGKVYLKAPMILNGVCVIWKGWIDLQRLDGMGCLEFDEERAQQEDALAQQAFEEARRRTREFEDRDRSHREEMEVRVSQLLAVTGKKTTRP
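Doses: 20 µM compound in 1% DMSO | Material: Cerulean-labeled Runt domain protein | Amount: Each fluorescent fusion protein 100 nM | Schedule: Two 1 h room-temperature incubations shielded from light | Measured by: FRET fluorescence | Evaluation: Loss of energy transfer signal | Controls: Unlabeled CBFb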
Runt-SMMHC FRET = inhibitors of RUNX1 Runt–CBFb-SMMHC binding, primary screen, biochemical, FRET, Cerulean-Runt, Venus-CBFb-SMMHC, uHTS | Cerulean-Runt/Venus-CBFb-SMMHC FRET ratio 530/480, 1 h | inhibition, % at 20 µM | actives 0.74% (n = 220,000);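 active = mean inhibition across duplicate retests at 20 µM reaching about 50%, limit read from the data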;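 note: 0% = DMSO wells and 100% = wells with excess untagged CBFb-SMMHC; inhibitors lower the FRET ratio by blocking Runt binding to CBFb-SMMHC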
An asterisk follows results filed as active.

Results for Cc1ccc(S(=O)(=O)Nc2ccc(Cl)cc2C(=O)c2ccc(F)cc2)cc1 ?
KLK7 zymogen act: 0; RanGTP-Impb inh: 2; Wee1 stabilizer: 0; AI-2 QS mod: 25; Runt-CBFb FRET: 0; Runt-SMMHC FRET: 2

What do the screens show for `CCCCC(=O)Nc1nn(CC(C)C)c2nc3ccccc3cc12`?
KLK7 zymogen act: 0; RanGTP-Impb inh: 29*; Wee1 stabilizer: -3; AI-2 QS mod: 23; Runt-CBFb FRET: 22; Runt-SMMHC FRET: 42

What do the screens show for `COc1ccc(Br)cc1C1NC(=O)c2c(sc3c2CCN(C)C3)N1` (configuration not stated)?
KLK7 zymogen act: 1; Runt-CBFb FRET: 113*; Runt-SMMHC FRET: 65*

Results for O=C(NCc1ccccc1F)c1ccc2c(c1)OCO2 ?
KLK7 zymogen act: 0; RanGTP-Impb inh: 16*; Wee1 stabilizer: 0; AI-2 QS mod: -2; Runt-CBFb FRET: 1; Runt-SMMHC FRET: 1

Results for CC(=O)c1ccc(C(C)(C)c2ccc(C(C)=O)s2)s1 ?
KLK7 zymogen act: 1; RanGTP-Impb inh: 0; Wee1 stabilizer: 9.3*; AI-2 QS mod: 9; Runt-CBFb FRET: -2; Runt-SMMHC FRET: -2

How did COc1ccc(CC(=O)NNC(=O)CCC(=O)Nc2cc(C)ccc2C)cc1 do in these assays?
KLK7 zymogen act: 0; RanGTP-Impb inh: -1; Wee1 stabilizer: -2; AI-2 QS mod: 23; Runt-CBFb FRET: 0; Runt-SMMHC FRET: 0

What do the screens show for `COC(=O)/C=C/C(=O)Nc1cccnc1`?
KLK7 zymogen act: 0; RanGTP-Impb inh: -2; Wee1 stabilizer: -2; AI-2 QS mod: -71; Runt-CBFb FRET: -3; Runt-SMMHC FRET: 4

Results for C=CCNC(=O)c1c(N)n(-c2cccc(S(N)(=O)=O)c2)c2nc3ccccc3nc12 ?
KLK7 zymogen act: -78; Wee1 stabilizer: 3; AI-2 QS mod: 23; Runt-CBFb FRET: 80*; Runt-SMMHC FRET: 38

Results for CCC1=[N+](CC(=O)c2ccc(C)cc2)CCn2c(C)ccc21 ?
KLK7 zymogen act: 9; RanGTP-Impb inh: 44*; Wee1 stabilizer: -1; AI-2 QS mod: 4; Runt-CBFb FRET: -4; Runt-SMMHC FRET: -15

What do the screens show for `CN(C)c1ccc(C(=S)NC2CCCCC2)cc1`?
KLK7 zymogen act: 0; RanGTP-Impb inh: 2; Wee1 stabilizer: 10*; AI-2 QS mod: 17; Runt-CBFb FRET: 39; Runt-SMMHC FRET: 20

How did O=C(Cn1nnc(-c2ccccc2Cl)n1)N/N=C/c1ccc2c(c1)OCO2 do in these assays?
KLK7 zymogen act: 0; RanGTP-Impb inh: -1; Wee1 stabilizer: 12*; AI-2 QS mod: 14; Runt-CBFb FRET: 2; Runt-SMMHC FRET: 1

How did COc1cccc(-c2noc(-c3ccc(Cl)nc3)n2)c1 do in these assays?
KLK7 zymogen act: 0; RanGTP-Impb inh: 2; Wee1 stabilizer: 1; AI-2 QS mod: 9; Runt-CBFb FRET: 0; Runt-SMMHC FRET: -2

Results for Cc1ccc(-c2nc(C#N)c(N3CCCCC3)o2)cc1 ?
KLK7 zymogen act: -3; RanGTP-Impb inh: 0; Wee1 stabilizer: 9.7*; AI-2 QS mod: 12; Runt-CBFb FRET: -3; Runt-SMMHC FRET: -4

What do the screens show for `Cc1ccc(-n2c(=O)c(C#N)cc3c(=O)n4cccc(C)c4nc32)cc1`?
KLK7 zymogen act: 3; RanGTP-Impb inh: 93*; Wee1 stabilizer: 2; AI-2 QS mod: 8; Runt-CBFb FRET: 122*; Runt-SMMHC FRET: 59*

How did CC(NC(=O)C(=O)NCCC1=CCCCC1)c1ccccc1 (configuration not stated) do in these assays?
KLK7 zymogen act: 0; RanGTP-Impb inh: 0; Wee1 stabilizer: 8.8*; AI-2 QS mod: 21; Runt-CBFb FRET: 0; Runt-SMMHC FRET: 1

Results for CCN(c1ccccc1)S(=O)(=O)c1nnc(NC(=O)c2ccccc2OC)s1 ?
KLK7 zymogen act: 0; RanGTP-Impb inh: 19*; AI-2 QS mod: -2

Results for Cc1cc(C(=O)N/N=C/c2ccc(-c3cccc(Br)c3)o2)n[nH]1 ?
KLK7 zymogen act: 0; RanGTP-Impb inh: -2; Wee1 stabilizer: 10*; AI-2 QS mod: 20; Runt-CBFb FRET: -2; Runt-SMMHC FRET: -11

Results for Nn1c(SCC(=O)Nc2nccs2)nnc1-c1cc(-c2ccc(F)cc2)n[nH]1 ?
KLK7 zymogen act: 1

What do the screens show for `O=C(Nc1ccc([N+](=O)[O-])cc1Cl)c1cc(Cl)ccc1O`?
KLK7 zymogen act: 0

Results for O=C(O)c1cccc(CN2C(=O)S/C(=C/c3ccccc3[N+](=O)[O-])C2=O)c1 ?
KLK7 zymogen act: 4; RanGTP-Impb inh: -1; Wee1 stabilizer: 1; AI-2 QS mod: 60; Runt-CBFb FRET: 2; Runt-SMMHC FRET: -2

How did CC(=O)NC(c1ccc(Cl)cc1Cl)c1ccc2cccnc2c1O (configuration not stated) do in these assays?
KLK7 zymogen act: 0; RanGTP-Impb inh: 5; AI-2 QS mod: -84*

What do the screens show for `NNC(=O)c1ccc2[nH]c3c(c2c1)CCCC3`?
KLK7 zymogen act: 1; RanGTP-Impb inh: -2; Wee1 stabilizer: -2; AI-2 QS mod: 15; Runt-CBFb FRET: 1; Runt-SMMHC FRET: 4

How did Cc1sc(N)nc1-c1ccccc1 do in these assays?
KLK7 zymogen act: 1; RanGTP-Impb inh: -2; Wee1 stabilizer: 2; AI-2 QS mod: 4; Runt-CBFb FRET: 1; Runt-SMMHC FRET: 2

What do the screens show for `Cc1cc(C)c(C#N)c(Nc2cccc(C)c2C)n1`?
KLK7 zymogen act: 1; RanGTP-Impb inh: -4; AI-2 QS mod: 33

How did O=C(Nc1cccc(Cl)c1)c1csc([C@@H]2C[C@H](O)[C@@H](CO)O2)n1 do in these assays?
KLK7 zymogen act: 0

Results for CCC(NC(=O)c1cc(COc2c(F)cccc2F)on1)c1ccncc1 (configuration not stated) ?
RanGTP-Impb inh: -3; AI-2 QS mod: -69

How did COc1ccc(C(C)(NC(C)=O)c2nc(-c3cccc(F)c3)cs2)cc1 (configuration not stated) do in these assays?
KLK7 zymogen act: -1
